The record followed here is ChEMBL document CHEMBL4152247, “Discovery of novel 2,4-diarylaminopyrimidine derivatives as potent and selective epidermal growth factor receptor (EGFR) inhibitors against L858R/T790M resistance mutation” (Eur J Med Chem, 2018).

By IC50 is commonly meant the point on the concentration scale where inhibition reaches its midpoint.

The source made the active and inactive calls. The rule behind the calls is not given here. Some results are limits rather than exact numbers.

For data set [1], the target named is Epidermal growth factor receptor (Homo sapiens, UniProt P00533, L858R/T790M). Nature of the data set: Inhibition of recombinant human GST-tagged EGFR T790M/L858R double mutant expressed in baculovirus expression system using poly (Glu, Tyr) 4:1 as substrate after 1 hr by ELISA. Background: ELISA stands for enzyme-linked immunosorbent assay.
Epidermal growth factor receptor (Homo sapiens, UniProt P00533, L858R/T790M), sequence (P00533 25-1210 T790M/L858R limits assumed): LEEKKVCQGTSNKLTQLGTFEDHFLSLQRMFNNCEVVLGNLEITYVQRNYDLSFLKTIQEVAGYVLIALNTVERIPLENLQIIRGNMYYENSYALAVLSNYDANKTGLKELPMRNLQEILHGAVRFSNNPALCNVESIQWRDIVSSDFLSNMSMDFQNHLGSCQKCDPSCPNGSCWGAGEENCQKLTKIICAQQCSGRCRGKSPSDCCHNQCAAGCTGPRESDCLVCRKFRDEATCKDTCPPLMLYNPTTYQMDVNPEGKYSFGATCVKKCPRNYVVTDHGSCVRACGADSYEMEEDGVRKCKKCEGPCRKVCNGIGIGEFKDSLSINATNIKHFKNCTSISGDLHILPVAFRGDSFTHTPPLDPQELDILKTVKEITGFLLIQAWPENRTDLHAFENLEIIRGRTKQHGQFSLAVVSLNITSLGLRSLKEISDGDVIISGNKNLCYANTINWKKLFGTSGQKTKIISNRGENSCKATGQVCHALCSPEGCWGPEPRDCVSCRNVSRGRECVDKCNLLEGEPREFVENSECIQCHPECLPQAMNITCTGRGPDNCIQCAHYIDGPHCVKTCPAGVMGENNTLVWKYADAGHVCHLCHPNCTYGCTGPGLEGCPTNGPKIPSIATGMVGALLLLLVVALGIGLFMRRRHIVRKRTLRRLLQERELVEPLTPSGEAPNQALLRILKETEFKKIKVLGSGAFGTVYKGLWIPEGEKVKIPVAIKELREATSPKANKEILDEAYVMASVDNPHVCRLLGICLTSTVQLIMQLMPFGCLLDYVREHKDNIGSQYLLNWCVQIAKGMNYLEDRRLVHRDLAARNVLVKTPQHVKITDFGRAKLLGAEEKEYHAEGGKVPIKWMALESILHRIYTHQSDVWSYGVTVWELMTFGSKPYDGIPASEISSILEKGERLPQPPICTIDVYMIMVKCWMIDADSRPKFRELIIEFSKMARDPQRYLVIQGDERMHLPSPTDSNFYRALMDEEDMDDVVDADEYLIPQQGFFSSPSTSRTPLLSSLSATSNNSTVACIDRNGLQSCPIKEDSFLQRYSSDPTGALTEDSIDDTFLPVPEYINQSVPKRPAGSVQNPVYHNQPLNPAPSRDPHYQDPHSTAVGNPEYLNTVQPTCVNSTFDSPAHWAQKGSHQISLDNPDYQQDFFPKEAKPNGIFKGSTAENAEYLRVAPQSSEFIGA
The target in data set [2] is T1, Epidermal growth factor receptor (Homo sapiens, UniProt P00533). Nature of the data set: Inhibition of recombinant human GST-tagged wild type EGFR expressed in baculovirus expression system using poly (Glu, Tyr) 4:1 as substrate after 1 hr by ELISA.
T1 sequence (P00533 whole entry): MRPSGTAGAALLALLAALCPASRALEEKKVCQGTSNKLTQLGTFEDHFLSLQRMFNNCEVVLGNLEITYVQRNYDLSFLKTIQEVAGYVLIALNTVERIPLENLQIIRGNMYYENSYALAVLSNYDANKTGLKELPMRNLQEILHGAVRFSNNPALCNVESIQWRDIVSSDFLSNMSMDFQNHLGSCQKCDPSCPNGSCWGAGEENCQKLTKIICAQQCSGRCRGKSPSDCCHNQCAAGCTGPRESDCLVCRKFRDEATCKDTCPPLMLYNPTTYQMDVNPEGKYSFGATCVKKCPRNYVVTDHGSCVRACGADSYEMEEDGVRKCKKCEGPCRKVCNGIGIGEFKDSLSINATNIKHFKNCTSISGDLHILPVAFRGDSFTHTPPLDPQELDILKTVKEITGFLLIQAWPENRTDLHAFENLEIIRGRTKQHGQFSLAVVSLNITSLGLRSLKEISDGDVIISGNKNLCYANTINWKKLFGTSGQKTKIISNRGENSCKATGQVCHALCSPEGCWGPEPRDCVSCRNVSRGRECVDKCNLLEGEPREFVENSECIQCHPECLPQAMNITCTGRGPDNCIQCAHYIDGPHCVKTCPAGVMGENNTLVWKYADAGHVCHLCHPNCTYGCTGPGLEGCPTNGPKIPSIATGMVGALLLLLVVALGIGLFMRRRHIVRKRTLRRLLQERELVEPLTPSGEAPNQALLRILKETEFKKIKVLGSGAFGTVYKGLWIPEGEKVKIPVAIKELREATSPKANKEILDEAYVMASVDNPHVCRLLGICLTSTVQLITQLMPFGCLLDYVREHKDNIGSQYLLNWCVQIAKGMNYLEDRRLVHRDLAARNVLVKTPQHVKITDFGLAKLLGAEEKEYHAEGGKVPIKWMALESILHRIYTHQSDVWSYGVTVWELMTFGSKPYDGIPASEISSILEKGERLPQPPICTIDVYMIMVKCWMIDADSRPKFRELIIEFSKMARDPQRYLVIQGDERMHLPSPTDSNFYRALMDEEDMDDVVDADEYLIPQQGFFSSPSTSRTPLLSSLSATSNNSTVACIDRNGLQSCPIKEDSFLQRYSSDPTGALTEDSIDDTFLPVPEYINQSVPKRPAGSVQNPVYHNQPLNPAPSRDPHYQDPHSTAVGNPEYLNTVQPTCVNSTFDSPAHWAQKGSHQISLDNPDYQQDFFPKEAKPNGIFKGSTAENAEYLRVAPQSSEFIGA
Data set [3] deals with NCI-H1975. Put plainly: Antitumor activity against EGFR T790M/L858R double mutant expressing human NCI-H1975 cells xenografted in po dosed BALB/c athymic nude mouse assessed as tumor growth inhibition administered as bid for 21 days. In kind it is functional, organism-based.
The species named for data set [4] is Homo sapiens. Nature of the data set: Selectivity ratio of IC50 for recombinant human GST-tagged wild type EGFR to IC50 for recombinant human GST-tagged EGFR T790M/L858R double mutant.
In data set [5] the test system is NCI-H1975. Nature of the data set: Antiproliferative activity against EGFR T790M/L858R double mutant expressing human NCI-H1975 cells after 72 hrs by SRB assay. As to conditions: NCI-H1975, 72 h. In kind it is functional, cell-based. Put shortly:
(§1)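 SRB assay: cells seeded at 5×10^3 per well for 24 h, then exposed to serial dilutions for 72 h. DMSO stocks were 10.0 mg/ml. Cells were fixed with 10% TCA at 4 °C for 1 h and stained 15 min with 4 mg/mL SRB in 1% acetic acid. Absorbance was read at 515 nm. Inhibition was taken as [1-(A515 treated/A515 control)]×100%. IC50 was obtained by the logit method, averaging at least three independent experiments.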
On the technique in general: In SRB staining, fixed cells bind dye roughly in proportion to their protein.

Another data set relates to A-431. Put plainly: Antiproliferative activity against wild type EGFR expressing human A431 cells after 72 hrs by SRB assay. The note with it: A-431, 72 h. The format is cell-based. In short, it runs like this: as §1
The subject of data set [6] is Mus musculus. Nature of the data set: Toxicity in BALB/c athymic nude mouse xenografted with wild type EGFR expressing human A431 cells assessed as body weight loss at 10 to 20 mg/kg, po bid for 21 days. As to conditions: in vivo, 504 h.
The subject of data set [7] is Mus musculus. Put plainly: In vivo inhibition of wild type EGFR phosphorylation in tumor of BALB/c athymic nude mouse xenografted with human A431 cells at 10 mg/kg, po bid for 21 days. As to conditions: 504 h. In general terms: In xenograft studies the graft and the host belong to different species.
In data set [8] the test system is Mus musculus. Nature of the data set: In vivo inhibition of wild type EGFR phosphorylation in tumor of BALB/c athymic nude mouse xenografted with human A431 cells assessed as decrease in Akt phosphorylation at 10 mg/kg, po bid for 21 days. As to conditions: 504 h.
Data set [9] concerns Mus musculus. Put plainly: In vivo inhibition of EGFR T790M/L858R double mutant phosphorylation in tumor of BALB/c athymic nude mouse xenografted with human NCI-H1975 cells at 10 mg/kg, po bid for 21 days. The format is functional, organism-based. In short, it runs like this:
(§2)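 Western blot of NCI-H1975 xenograft tumors from mice given 10 mg/kg orally twice daily. Phospho-EGFR and phospho-Akt were quantified against the vehicle control group. Significance was set at p < 0.05.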

The test system of data set [10] is Epidermal growth factor receptor (Homo sapiens), P00533 [L858R,T790M]. Nature of the data set: Inhibition of EGF-induced EGFR T790M/L858R double mutant phosphorylation in human NCI-H1975 cells preincubated for 2 hrs followed by EGF induction and measured after 10 mins by Western blot analysis. In kind it is cell-based. In short, it runs like this: (§3)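 Cells were treated with or without compound for 2 h, then stimulated with 50 ng/ml EGF for 10 min. They were lysed in SDS lysis buffer for Western blot. Blots were probed for p-EGFR, EGFR, p-ERK, ERK, p-AKT and AKT, with tubulin as reference.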
Epidermal growth factor receptor (Homo sapiens), P00533 [L858R,T790M], sequence (P00533 whole entry T790M/L858R, looked up): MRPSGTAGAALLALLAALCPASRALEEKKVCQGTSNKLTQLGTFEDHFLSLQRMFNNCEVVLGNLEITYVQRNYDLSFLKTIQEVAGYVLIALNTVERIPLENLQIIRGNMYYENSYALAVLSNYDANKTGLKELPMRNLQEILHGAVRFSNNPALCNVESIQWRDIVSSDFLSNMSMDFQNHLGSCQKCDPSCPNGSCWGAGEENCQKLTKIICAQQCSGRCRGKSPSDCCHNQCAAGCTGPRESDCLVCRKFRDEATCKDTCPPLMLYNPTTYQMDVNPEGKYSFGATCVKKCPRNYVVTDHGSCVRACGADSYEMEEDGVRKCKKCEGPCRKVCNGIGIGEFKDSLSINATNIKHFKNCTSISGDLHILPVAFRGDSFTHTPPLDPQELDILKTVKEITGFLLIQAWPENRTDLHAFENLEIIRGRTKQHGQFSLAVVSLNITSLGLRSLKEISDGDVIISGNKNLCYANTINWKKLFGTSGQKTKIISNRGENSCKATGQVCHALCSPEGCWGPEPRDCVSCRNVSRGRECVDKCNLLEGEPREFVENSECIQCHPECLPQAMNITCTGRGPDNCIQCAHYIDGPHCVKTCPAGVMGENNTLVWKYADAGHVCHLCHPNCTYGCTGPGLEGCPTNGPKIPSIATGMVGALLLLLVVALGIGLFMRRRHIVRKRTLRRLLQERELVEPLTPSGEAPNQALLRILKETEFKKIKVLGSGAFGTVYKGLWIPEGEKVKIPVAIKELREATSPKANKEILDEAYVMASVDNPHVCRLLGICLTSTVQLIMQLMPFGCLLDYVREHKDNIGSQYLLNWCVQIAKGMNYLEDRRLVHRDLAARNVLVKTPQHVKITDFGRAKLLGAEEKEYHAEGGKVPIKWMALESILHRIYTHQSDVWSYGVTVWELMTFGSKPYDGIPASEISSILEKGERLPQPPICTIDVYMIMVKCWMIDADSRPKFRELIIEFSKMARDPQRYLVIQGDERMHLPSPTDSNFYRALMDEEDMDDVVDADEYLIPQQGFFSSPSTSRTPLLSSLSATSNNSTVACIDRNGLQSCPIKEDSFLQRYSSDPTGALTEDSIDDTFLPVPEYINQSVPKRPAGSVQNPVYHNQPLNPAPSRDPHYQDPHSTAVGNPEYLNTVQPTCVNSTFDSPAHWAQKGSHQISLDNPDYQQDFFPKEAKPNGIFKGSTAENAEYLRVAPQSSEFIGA

The subject of data set [11] is Mus musculus. Nature of the data set: Toxicity in BALB/c athymic nude mouse xenografted with EGFR T790M/L858R double mutant expressing human NCI-H1975 cells assessed as body weight loss at 10 to 20 mg/kg, po bid for 21 days. The format is organism-based. The note with it: in vivo, 504 h.
Data set [12] relates to Epidermal growth factor receptor (Homo sapiens), P00533 [L858R,T790M]. Nature of the data set: Inhibition of EGF-induced EGFR T790M/L858R double mutant in human NCI-H1975 cells assessed as decrease in ERK phosphorylation preincubated for 2 hrs followed by EGF induction and measured after 10 mins by Western blot analysis. In kind it is cell-based. Put shortly: as §3
The subject of another data set is A431 (Homo sapiens). Put plainly: Antitumor activity against wild type EGFR expressing human A431 cells xenografted in BALB/c athymic nude mouse assessed as tumor growth inhibition at 20 mg/kg, po bid for 21 days relative to vehicle-treated control. As to conditions: in vivo, 504 h.
The test system of data set [13] is Mus musculus. Nature of the data set: In vivo inhibition of EGFR T790M/L858R double mutant phosphorylation in tumor of BALB/c athymic nude mouse xenografted with human NCI-H1975 cells assessed as decrease in Akt phosphorylation at 10 mg/kg, po bid for 21 days. The format is functional, organism-based. In short, it runs like this: as §2
The species entered for data set [14] is Homo sapiens. Nature of the data set: Selectivity index, ratio of IC50 for wild type EGFR expressing human A431 cells to IC50 for EGFR T790M/L858R double mutant expressing human NCI-H1975 cells.
Data set [15] addresses T1, Epidermal growth factor receptor. Put plainly: Inhibition of EGF-induced wild type EGFR phosphorylation in human A431 cells at 0.1 to 1000 nM preincubated for 2 hrs followed by EGF induction and measured after 10 mins by Western blot analysis. In kind it is cell-based. As to conditions: 1 µM. Put shortly: as §3
Data set [16] relates to Epidermal growth factor receptor (Homo sapiens), P00533 [L858R,T790M]. Nature of the data set: Inhibition of EGF-induced EGFR T790M/L858R double mutant in human NCI-H1975 cells assessed as decrease in AKT phosphorylation preincubated for 2 hrs followed by EGF induction and measured after 10 mins by Western blot analysis. In kind it is cell-based. In short, it runs like this:
as §3

Data set [17] relates to NCI-H1975. Nature of the data set: Antitumor activity against EGFR T790M/L858R double mutant expressing human NCI-H1975 cells xenografted in BALB/c athymic nude mouse assessed as tumor growth inhibition at 10 mg/kg, po bid for 21 days. In kind it is functional, organism-based. Put shortly:
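5×10^6 NCI-H1975 cells injected subcutaneously into the right flank of athymic mice. At tumour volume 100-300 mm³, mice were randomised (n = 6 per group) to vehicle or drug. Drug given orally twice daily. Tumour size and body weight were measured on set days, with volume = length×width²/2. Results are group means with SEM.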

Take `C=CC(=O)Nc1cc(Nc2nccc(Nc3ccccc3-c3ccn(C)n3)n2)c(OC)cc1N1CCN(C)CC1`: the IC50 in data set [1] and in [2] was > 1000 nM each time.
Consider `C=CC(=O)Nc1cc(Nc2nccc(Nc3ccccc3-c3ccn(C)n3)n2)c(OC)cc1N(C)CCN(C)C`, for which the TGI result in the data set with NCI-H1975 [3] is “Dose-dependent effect”; in the data set on A431 (Homo sapiens), < 20%. The results for the Ratio IC50 in the data set listed under Homo sapiens [4] and in the data set filed under Homo sapiens [14] were 85 and 124, respectively. In addition, the half-inhibitory concentration (IC50) came out at 59 nM in the data set with NCI-H1975 [5], 7370 nM in the data set on A-431, 4.1 nM in [1] and 350 nM in data set [2]. In addition, the Activity result with Mus musculus [6] and in the data set with Mus musculus [11] was “Non-Toxic” each time. In addition, the “inhibition (INH)” value (with Mus musculus [7]; with Mus musculus [8]; in data set [15]) was “Not Active” throughout. Also, the inhibition result with Mus musculus [9] and with Mus musculus [13] was “Active” each time. The inhibition entry in [10], in data set [12] and in [16] was “Dose-dependent effect” each time.
With `C=CC(=O)Nc1cc(Nc2nccc(Nc3ccccc3-n3nccn3)n2)c(OC)cc1N1CCN(C)CC1`, the IC50 in [1] is 175 nM; in data set [2], > 1000 nM.
On to `C=CC(=O)Nc1cc(Nc2nccc(Nc3ccccc3-n3cccn3)n2)c(OC)cc1N1CCOCC1`, for which the IC50 in data set [1] and in data set [2] was > 1000 nM throughout.
On to `C=CC(=O)Nc1cc(Nc2nccc(Nc3ccccc3-n3nccn3)n2)c(OC)cc1N1CCC(N(C)C)CC1`, for which the IC50 in the data set with NCI-H1975 [5] was 70 nM; in the data set with A-431, 2760 nM; in [1], 202 nM; in data set [2], > 1000 nM. The Ratio IC50 in the data set filed under Homo sapiens [14] is 39.
In the case of `C=CC(=O)Nc1cc(Nc2nccc(Nc3ccccc3-c3ccn(C)n3)n2)c(OC)cc1N1CCOCC1`, the IC50 in [1] and in [2] was > 1000 nM throughout.
As for `C=CC(=O)Nc1cc(Nc2nccc(Nc3ccccc3-n3nccn3)n2)c(OC)cc1N1CCOCC1`, the IC50 is 838 nM in data set [1] and > 1000 nM in data set [2].
As to `C=CC(=O)Nc1cc(Nc2nccc(Nc3ccccc3-c3ncn(C)n3)n2)c(OC)cc1N(C)CCN(C)C`, the Ratio IC50 is 86 in the data set listed under Homo sapiens [4] and 20 in the data set filed under Homo sapiens [14]. Besides, the IC50 amounted to 74 nM with NCI-H1975 [5], 1500 nM in the data set with A-431, 7.7 nM in data set [1] and 660 nM in data set [2].
With `C=CC(=O)Nc1cc(Nc2nccc(Nc3ccccc3-n3nccn3)n2)c(OC)cc1N(C)CCN(C)C`, the Ratio IC50 in the data set filed under Homo sapiens [4] turned out to be 8. Also, the values for the IC50 in [1] and in [2] were 33.1 nM and 281 nM, respectively.
Regarding `C=CC(=O)Nc1cc(Nc2nccc(Nc3ccccc3-n3cccn3)n2)c(OC)cc1N(C)CCN(C)C`, the Ratio IC50 in the data set listed under Homo sapiens [4] came to 158; in the data set filed under Homo sapiens [14], 148. Also, the IC50 in the data set with NCI-H1975 [5] was 68 nM; in the data set with A-431, 10100 nM; in data set [1], 4.1 nM; in data set [2], 648 nM.
Take `C=CC(=O)Nc1cc(Nc2nccc(-c3cn(C)c4ccccc34)n2)c(OC)cc1N(C)CCN(C)C` [OSIMERTINIB]: the figures for the IC50 with NCI-H1975 [5] and in the data set with A-431 were […] and […], respectively. Further, in the data set with NCI-H1975 [17], the TGI result is “Active”.
As for `C=CC(=O)Nc1cc(Nc2nccc(Nc3ccccc3-c3ccn(C)n3)n2)c(OC)cc1OCCN(C)C`, the Ratio IC50 in the data set filed under Homo sapiens [4] worked out at 19; in the data set listed under Homo sapiens [14] it was 18. For the same compound, the IC50 in the data set with NCI-H1975 [5] was determined as 85 nM; in the data set on A-431, 1580 nM; in data set [1], 16.4 nM; in data set [2], 317 nM.
In the case of `C=CC(=O)Nc1cc(Nc2nccc(Nc3ccccc3-c3ccn(C)n3)n2)c(OC)cc1N1CCC(N(C)C)CC1`, the figures for the IC50 in data set [1] and in data set [2] were 38.5 nM and > 1000 nM, respectively.
In the same order, the values of `C=CC(=O)Nc1cc(Nc2nccc(Nc3ccccc3-n3cccn3)n2)c(OC)cc1N1CCN(C)CC1` are 143 nM and > 1000 nM.
